The subject of assay [1] is Pseudomonas aeruginosa. The assay can be described thus: Antibiofilm activity against Pseudomonas aeruginosa clinical isolate 99 assessed as inhibition of biofilm formation at MIC incubated for 24 hrs by crystal violet staining based microtiter plate method. The class given is functional, organism-based. An outline of the steps:
(§1)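 Washed overnight cultures in BM2 medium at 1 × 10^6 CFU/mL with 2-fold serial peptide dilutions in a U-bottom 96-well plate. Incubated 24 h at 37 °C without agitation. Unattached cells washed off, then 0.1% crystal violet stain read at 590 nm. No-bacteria blanks. Biomass expressed as % of untreated biofilm. At least three biological repeats.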

Assay [2] concerns Pseudomonas aeruginosa. The assay can be described thus: Drug resistance in Pseudomonas aeruginosa PAO1 in BM2 medium assessed as fold change in MIC.
Assay [3] concerns Pseudomonas aeruginosa. The assay can be described thus: Antibiofilm activity against Pseudomonas aeruginosa clinical isolate 24 assessed as inhibition of biofilm formation at MIC incubated for 24 hrs by crystal violet staining based microtiter plate method. In kind it is functional, organism-based. An outline of the steps: as §1
Assay [4] concerns Pseudomonas aeruginosa. The assay can be described thus: Antibiofilm activity against Pseudomonas aeruginosa clinical isolate 46 in basal medium 2 at 12.5 to 100 uM incubated for 24 hrs by resazurin staining based microtiter plate method. In kind it is functional, organism-based. The settings on record: dose 12.5-100 µM.
The test system of assay [5] is Pseudomonas aeruginosa. The assay can be described thus: Antibiofilm activity against Pseudomonas aeruginosa PAO1 in basal medium 2 at 12.5 to 100 uM incubated for 24 hrs by resazurin staining based microtiter plate method. Particulars: dose 12.5-100 µM. In kind it is functional, organism-based. A general note: Resazurin is reduced to fluorescent resorufin, in cell work by metabolically active cells.

In assay [6] the test system is Pseudomonas aeruginosa. The assay can be described thus: Antibiofilm activity against Pseudomonas aeruginosa clinical isolate 24 in basal medium 2 at 12.5 to 100 uM incubated for 24 hrs by resazurin staining based microtiter plate method. The settings on record: dose 12.5-100 µM. In kind it is functional, organism-based.
Assay [7] deals with Pseudomonas aeruginosa. The assay can be described thus: Induction of biofilm degradation of Pseudomonas aeruginosa clinical isolate 59 at 50 uM incubated for 1 hr by crystal violet staining analysis relative to control. The class given is functional. The method, boiled down:
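Inoculum of 1 × 10^6 CFU/mL was grown 24 h at 37 °C without agitation to form biofilm. Wells were rinsed of unattached bacteria and exposed for 1 h to serial peptide dilutions (1.56–50 μM). They were then washed, stained with 0.1% crystal violet, and read at 590 nm with no-bacteria blanks. Biomass is given as % of untreated biofilm.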

For assay [8], the system named is Pseudomonas aeruginosa. The assay can be described thus: Antibiofilm activity against Pseudomonas aeruginosa clinical isolate 25 assessed as inhibition of biofilm formation at MIC incubated for 24 hrs by crystal violet staining based microtiter plate method. The class given is functional, organism-based. The method, boiled down:
as §1

For assay [9], the system named is Pseudomonas aeruginosa. The assay can be described thus: Drug resistance in Pseudomonas aeruginosa clinical isolate 24 in BM2 medium assessed as fold change in MIC.
Assay [10] deals with Pseudomonas aeruginosa. The assay can be described thus: Antibiofilm activity against Pseudomonas aeruginosa clinical isolate 82 in basal medium 2 at 12.5 to 100 uM incubated for 24 hrs by resazurin staining based microtiter plate method. The class given is functional, organism-based. The settings on record: dose 12.5-100 µM.
In assay [11] the test system is Pseudomonas aeruginosa. The assay can be described thus: Induction of biofilm degradation of Pseudomonas aeruginosa clinical isolate 995 at sub MIC concentration incubated for 1 hr by crystal violet staining analysis. The class given is functional. An outline of the steps: (§2)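 Bacteria at 1 × 10^6 CFU/mL in BM2 grown static at 37 °C for 24 h to form biofilm. Wells rinsed of unattached cells, then exposed for 1 h to serial peptide dilutions (1.56–50 μM). Washed, stained with 0.1% crystal violet, A590 read. Biomass given as % of untreated biofilm; no-bacteria wells as blanks. At least three biological repeats.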

Assay [12] concerns Pseudomonas aeruginosa. The assay can be described thus: Induction of biofilm degradation of Pseudomonas aeruginosa clinical isolate 59 at sub MIC concentration incubated for 1 hr by crystal violet staining analysis. The class given is functional. The method, boiled down:
as §2

Assay [13] relates to Pseudomonas aeruginosa PAO1. The assay can be described thus: Induction of biofilm degradation of Pseudomonas aeruginosa PAO1 in cystic fibrosis patient sputum at 10 uM incubated for 48 hr by resazurin staining based confocal microscopy analysis.
Assay [14] relates to Pseudomonas aeruginosa. The assay can be described thus: Induction of biofilm degradation of Pseudomonas aeruginosa clinical isolate 29 at sub MIC concentration incubated for 1 hr by crystal violet staining analysis. In kind it is functional. The method, boiled down:
as §2

In assay [15] the test system is Pseudomonas aeruginosa. The assay can be described thus: Antibiofilm activity against Pseudomonas aeruginosa clinical isolate 59 assessed as inhibition of biofilm formation at 1.56 uM incubated for 24 hrs by crystal violet staining based microtiter plate method. The class given is functional, organism-based. An outline of the steps:
as §1

The subject of assay [16] is Pseudomonas aeruginosa. The assay can be described thus: Antibiofilm activity against Pseudomonas aeruginosa PAO1 assessed as inhibition of biofilm formation at 1.56 uM incubated for 24 hrs by crystal violet staining based microtiter plate method. The class given is functional, organism-based.
Assay [17] concerns Pseudomonas aeruginosa. The assay can be described thus: Antibiofilm activity against Pseudomonas aeruginosa clinical isolate 46 assessed as inhibition of biofilm formation at 1.56 uM incubated for 24 hrs by crystal violet staining based microtiter plate method. The class given is functional, organism-based. An outline of the steps: as §1
Assay [18] concerns Pseudomonas aeruginosa. The assay can be described thus: Antibiofilm activity against Pseudomonas aeruginosa PAO1 in artificial sputum medium at 100 uM incubated for 24 hrs by resazurin staining based microtiter plate method. In kind it is functional, organism-based. An outline of the steps: (§3)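 Washed overnight culture set to OD ~0.05 in BM2, diluted 1:100 into artificial sputum medium (pH 6.9) in 24-well plates. Grown 3 days aerobically at 37 °C with agitation. Peptides (12.5–100 μM) added for 24 h with agitation. Biofilm disrupted by cellulase for 1 h at 37 °C. Resazurin 0.02% for 1–2 h, fluorescence ex 530/em 590 nm; viability as % of untreated wells.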

The test system of assay [19] is Pseudomonas aeruginosa. The assay can be described thus: Antibiofilm activity against Pseudomonas aeruginosa assessed as inhibition of biofilm formation at 0.5 times of MIC incubated for 24 hrs by crystal violet staining based microtiter plate method. In kind it is functional, organism-based. An outline of the steps:
as §1

Assay [20] relates to Pseudomonas aeruginosa. The assay can be described thus: Antibiofilm activity against Pseudomonas aeruginosa PAO1 in artificial sputum medium at 50 uM incubated for 24 hrs by resazurin staining based microtiter plate method. In kind it is functional, organism-based. The method, boiled down:
as §3

Assay [21] has as its system Pseudomonas aeruginosa. The assay can be described thus: Antibiofilm activity against Pseudomonas aeruginosa clinical isolate 99 assessed as inhibition of biofilm formation at 1.56 uM incubated for 24 hrs by crystal violet staining based microtiter plate method. The class given is functional, organism-based. An outline of the steps: as §1
Assay [22] relates to Pseudomonas aeruginosa. The assay can be described thus: Antibiofilm activity against Pseudomonas aeruginosa clinical isolate 629 assessed as inhibition of biofilm formation at 1.56 uM incubated for 24 hrs by crystal violet staining based microtiter plate method. In kind it is functional, organism-based. An outline of the steps:
as §1

In assay [23] the test system is Pseudomonas aeruginosa. The assay can be described thus: Antibiofilm activity against Pseudomonas aeruginosa clinical isolate 172 assessed as inhibition of biofilm formation at 1.56 uM incubated for 24 hrs by crystal violet staining based microtiter plate method. In kind it is functional, organism-based. The method, boiled down: as §1
The subject of assay [24] is Pseudomonas aeruginosa. The assay can be described thus: Antibiofilm activity against Pseudomonas aeruginosa clinical isolate 46 in artificial sputum medium at 50 uM incubated for 24 hrs by resazurin staining based microtiter plate method. The class given is functional, organism-based. The method, boiled down:
as §3

In assay [25] the test system is Pseudomonas aeruginosa. The assay can be described thus: Antibiofilm activity against Pseudomonas aeruginosa clinical isolate 72 assessed as inhibition of biofilm formation at 1.56 uM incubated for 24 hrs by crystal violet staining based microtiter plate method. The class given is functional, organism-based. An outline of the steps:
as §1

Assay [26] relates to Pseudomonas aeruginosa. The assay can be described thus: Antibiofilm activity against Pseudomonas aeruginosa PAO1 in artificial sputum medium at 25 uM incubated for 24 hrs by resazurin staining based microtiter plate method relative to control. In kind it is functional. The method, boiled down: as §3
The test system of assay [27] is Pseudomonas aeruginosa. The assay can be described thus: Induction of biofilm degradation of Pseudomonas aeruginosa clinical isolate 82 derived from cystic fibrosis patient sputum at 1.56 to 50 uM by crystal violet based staining analysis. The class given is functional. The settings on record: dose 1.56-50 µM. The method, boiled down:
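Biofilm grown from 1 × 10^6 CFU/mL in pooled CF patient sputum diluted 10-fold with BM2, static, 37 °C, 24 h. Unattached cells rinsed off, then serial peptide dilutions (1.56–50 μM) applied for 1 h. Washed and stained with 0.1% crystal violet, read at 590 nm. Reported as % of untreated biomass, with no-bacteria blanks.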

The test system of assay [28] is Pseudomonas aeruginosa. The assay can be described thus: Antibiofilm activity against Pseudomonas aeruginosa clinical isolate 52 assessed as inhibition of biofilm formation at 1.56 uM incubated for 24 hrs by crystal violet staining based microtiter plate method. The class given is functional, organism-based. The method, boiled down: as §1

Calls of active or inactive are those of the source. The rule behind the calls is not given here.

`CC[C@H](C)[C@H](NC(=O)[C@H](CCCCN)NC(=O)[C@H](CCC(=O)O)NC(=O)[C@H](CCCCN)NC(=O)[C@H](CO)NC(=O)[C@H](CCCCN)NC(=O)[C@H](CCCNC(=N)N)NC(=O)[C@H](Cc1ccccc1)NC(=O)[C@H](Cc1ccccc1)NC(=O)[C@H](CC(=O)O)NC(=O)CNC(=O)[C@H](CC(C)C)NC(=O)[C@@H](N)CC(C)C)C(=O)NCC(=O)N[C@@H](CCCCN)C(=O)N[C@@H](CCC(=O)O)C(=O)N[C@@H](Cc1ccccc1)C(=O)N[C@@H](CCCCN)C(=O)N[C@@H](CCCNC(=N)N)C(=O)N[C@H](C(=O)N[C@H](C(=O)N[C@@H](CCC(N)=O)C(=O)N[C@@H](CCCNC(=N)N)C(=O)N[C@H](C(=O)N[C@@H](CCCCN)C(=O)N[C@@H](CC(=O)O)C(=O)N[C@@H](Cc1ccccc1)C(=O)N[C@@H](CC(C)C)C(=O)N[C@@H](CCCNC(=N)N)C(=O)N[C@@H](CC(N)=O)C(=O)N[C@@H](CC(C)C)C(=O)N[C@H](C(=O)N1CCC[C@H]1C(=O)N[C@@H](CCCNC(=N)N)C(=O)N[C@H](C(=O)N[C@@H](CCC(=O)O)C(=O)N[C@@H](CO)C(N)=O)[C@@H](C)O)C(C)C)[C@@H](C)CC)C(C)C)[C@@H](C)CC`: the inhibition result in the assay on Pseudomonas aeruginosa [1], in the assay with Pseudomonas aeruginosa [3] and with Pseudomonas aeruginosa [8] was “Active” in each case. In addition, the “fold change (FC)” value in the assay with Pseudomonas aeruginosa [2] and in the assay on Pseudomonas aeruginosa [9] was below 20 in each case. Besides, the result with Pseudomonas aeruginosa [4], with Pseudomonas aeruginosa [5], in the assay with Pseudomonas aeruginosa [6] and in the assay on Pseudomonas aeruginosa [10] was Active. Further, the Activity in the assay with Pseudomonas aeruginosa [7] amounted to 40%.

As to `CC(C)C[C@H](NC(=O)[C@H](CC(C)C)NC(=O)[C@H](CC(C)C)NC(=O)[C@H](CC(C)C)NC(=O)[C@H](CC(C)C)NC(=O)[C@H](CC(C)C)NC(=O)[C@H](CC(C)C)NC(=O)[C@H](CC(C)C)NC(=O)[C@H](CC(C)C)NC(=O)[C@H](CCCCN)NC(=O)[C@H](CCCCN)NC(=O)[C@@H](N)CCCCN)C(=O)N[C@@H](CCCCN)C(=O)N[C@@H](CCCCN)C(=O)N[C@@H](CCCCN)C(N)=O`, the outcome in the assay on Pseudomonas aeruginosa [11], with Pseudomonas aeruginosa [4], with Pseudomonas aeruginosa [5], with Pseudomonas aeruginosa [6], in the assay with Pseudomonas aeruginosa [10] and in the assay with Pseudomonas aeruginosa [12] was Active. For the same compound, the outcome (in assay [13]; in the assay with Pseudomonas aeruginosa [14]) was Active. Moreover, in the assay on Pseudomonas aeruginosa [7], the Activity was 40%.

Regarding `CC(C)C[C@H](NC(=O)[C@H](CC(C)C)NC(=O)[C@H](CCCCN)NC(=O)[C@H](CC(C)C)NC(=O)[C@H](CC(C)C)NC(=O)[C@H](CCCCN)NC(=O)[C@H](CCCCN)NC(=O)[C@H](CC(C)C)NC(=O)[C@H](CC(C)C)NC(=O)[C@H](CCCCN)NC(=O)[C@H](CCCCN)NC(=O)[C@H](CC(C)C)NC(=O)[C@H](CC(C)C)NC(=O)[C@H](CCCCN)NC(=O)[C@@H](N)CC(C)C)C(N)=O`, the inhibition entry in the assay on Pseudomonas aeruginosa [1], in the assay on Pseudomonas aeruginosa [15], in the assay with Pseudomonas aeruginosa [16], with Pseudomonas aeruginosa [17], in the assay on Pseudomonas aeruginosa [19] and in the assay with Pseudomonas aeruginosa [3] was “Active” each time. Moreover, the inhibition result in the assay with Pseudomonas aeruginosa [21], with Pseudomonas aeruginosa [8], in the assay with Pseudomonas aeruginosa [22], in the assay with Pseudomonas aeruginosa [23], in the assay with Pseudomonas aeruginosa [25] and in the assay with Pseudomonas aeruginosa [28] was “Active” in each case. The “fold change (FC)” value in the assay with Pseudomonas aeruginosa [2] and in the assay on Pseudomonas aeruginosa [9] was below 20 throughout. The outcome (in the assay on Pseudomonas aeruginosa [18]; in the assay on Pseudomonas aeruginosa [20]; in the assay with Pseudomonas aeruginosa [24]; in the assay on Pseudomonas aeruginosa [27]; in [13]) was Active. The Activity in the assay with Pseudomonas aeruginosa [26] is listed as 66.7%.

(Values after ChEMBL document CHEMBL5143722, “Antimicrobial Peptides against Multidrug-Resistant Pseudomonas aeruginosa Biofilm from Cystic Fibrosis Patients” (J Med Chem, 2022).)
